ChEMBL document CHEMBL1122055, “DL-threo-beta-Fluoroaspartate and DL-threo-beta-fluoroasparagine: selective cytotoxic agents for mammalian cells in culture” (J Med Chem, 1982)
“And” between values parts separate entries of the source, which are not always exact repeats. Equal values may be shown once.

Columns and labels:
H4 [1] = experiment: Tested for its reversal effect on growth of H4 cells at 330 + 5 ug/mL concentrations of L-aspargine and DL-threo-beta-fluoroaspartate; type: functional
In short: (§1)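 H4 hepatoma cells seeded at 8×10^3 per 35-mm dish in F 10+ medium. On day 4, the medium was renewed and treatments started, including L-aspartate or L-asparagine. Incubation 72 h, then Lowry total cell protein per dish. Results reported as % of untreated control, mean of duplicate dishes.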

H4 [2] = experiment: Tested for its reversal effect on growth of H4 cells at 133 + 5 ug/mL concentrations of L-aspargine and DL-threo-beta-fluoroaspartate; type: functional
In short: (§2)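 Rat hepatoma H4 cells seeded at 1.4×10^4 per 35-mm dish in MEM+. On day 4, fresh MEM+ was added, with treatments including L-aspartate or L-asparagine. Exposure 66 h, then total cell protein per dish measured by Lowry. Results expressed as % of untreated control protein, mean of duplicate dishes.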

H4 [3] = experiment: Tested for its reversal effect on growth of H4 cells at 133 + 50 ug/mL concentrations of L-aspargine and DL-threo-beta-fluoroaspartate; type: functional; in short: as §2
H4 [4] = experiment: Tested for its reversal effect on growth of H4 cells at 330 + 40 ug/mL concentrations of L-aspargine and DL-threo-beta-fluoroaspartate; type: functional; in short: as §1
7800C1 cell line [5] = experiment: Tested for its cytotoxic effect on the growth of the cell strain 7800C1 (1 x 10e 4 (MEM)) at 50 ug/mL dose; type: functional, Rattus norvegicus
In short: (§3)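 Cells plated in 35-mm dishes at the stated density and medium (F 10+: Ham's F10 + 15% horse serum + 2.5% fetal calf serum; MEM+: Eagle's MEM + 5% horse + 5% fetal calf serum), grown 3 days. All strains then switched to F 10+ before treatment and incubated 4 days. Growth read as total cell protein per dish (Lowry, bovine albumin standard). Single determinations; experiment repeated twice.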

7800C1 cell line [6] = experiment: Tested for its cytotoxic effect on the growth of the cell strain 7800C1 (1 x 10e 4 (MEM)) at 10 ug/mL dose; type: functional, Rattus norvegicus; in short: as §3
GH4-C1 [7] = experiment: Tested for its cytotoxic effect on the growth of the cell strain GH4C1 (8 x 10e 4 (F 10+)) at 10 ug/mL dose; type: functional, Rattus norvegicus; in short: as §3
GH3 [8] = experiment: Tested for its cytotoxic effect on the growth of the cell strain GH3 (2 x 10e 4 (F 10+)) at 10 ug/mL dose; type: functional, Rattus norvegicus; in short: as §3
GH4-C1 [9] = experiment: Tested for its cytotoxic effect on the growth of the cell strain GH4C1 (8 x 10e 4 (F 10+)) at 50 ug/mL dose; type: functional, Rattus norvegicus; in short: as §3
H4 [10] = experiment: Tested for its cytotoxic effect on the growth of the cell strain H4 (8 x 10e 3 (MEM)) at 10 ug/mL dose; type: functional; in short: as §3
H4 [11] = experiment: Tested for its cytotoxic effect on the growth of the cell strain H4 (8 x 10e 3 (MEM)) at 50 ug/mL dose; type: functional; in short: as §3
H4 [12] = experiment: Tested for its reversal effect on growth of H4 cells at 40 ug/mL concentrations of L-aspargine and DL-threo-beta-fluoroaspartate; type: functional; in short: as §1
H4 [13] = experiment: Tested for its reversal effect on growth of H4 cells at 50 ug/mL concentrations of L-aspargine and DL-threo-beta-fluoroaspartate; type: functional; in short: as §2
MH1C1 [14] = experiment: Tested for its cytotoxic effect on the growth of the cell strain MH1C1 (1 x 10e 4 (F 10+)) at 10 ug/mL dose; type: functional; in short: as §3
MH1C1 [15] = experiment: Tested for its cytotoxic effect on the growth of the cell strain MH1C1 (1 x 10e 4 (F 10+)) at 50 ug/mL dose; type: functional; in short: as §3
R5 [16] = experiment: Tested for its cytotoxic effect on the growth of the cell strain R5 (1 x 10e 3 (F 10+)) at 10 ug/mL dose; type: functional; in short: as §3
R5 [17] = experiment: Tested for its cytotoxic effect on the growth of the cell strain R5 (1 x 10e 3 (F 10+)) at 50 ug/mL dose; type: functional; in short: as §3
GH3 [18] = experiment: Tested for its cytotoxic effect on the growth of the cell strain GH3 (2 x 10e 4 (F 10+)) at 50 ug/mL dose; type: functional, Rattus norvegicus; in short: as §3
7800C1 cell line [19] = experiment: Tested for its cytotoxic effect on the growth of the cell strain 7800C1 (1 x 10e 4 (MEM)) at 2 ug/mL dose; type: functional, Rattus norvegicus; in short: as §3
7800C1 cell line [20] = experiment: Tested for its cytotoxic effect on the growth of the cell strain 7800C1 (1 x 10e 4 (MEM)) at 20 ug/mL dose; type: functional, Rattus norvegicus; in short: as §3
7800C1 cell line [21] = experiment: Tested for its cytotoxic effect on the growth of the cell strain 7800C1 (1 x 10e 4 (MEM)) at 5 ug/mL dose; type: functional, Rattus norvegicus; in short: as §3
GH3 [22] = experiment: Tested for its cytotoxic effect on the growth of the cell strain GH3 (2 x 10e 4 (F 10+)) at 2 ug/mL dose; type: functional, Rattus norvegicus; in short: as §3
GH3 [23] = experiment: Tested for its cytotoxic effect on the growth of the cell strain GH3 (2 x 10e 4 (F 10+)) at 5 ug/mL dose; type: functional, Rattus norvegicus; in short: as §3
GH3 [24] = experiment: Tested for its cytotoxic effect on the growth of the cell strain GH3 (2 x 10e 4 (F 10+)) at 75 ug/mL dose; type: functional, Rattus norvegicus; in short: as §3
GH4-C1 [25] = experiment: Tested for its cytotoxic effect on the growth of the cell strain GH4C1 (8 x 10e 4 (F 10+)) at 2 ug/mL dose; type: functional, Rattus norvegicus; in short: as §3
GH4-C1 [26] = experiment: Tested for its cytotoxic effect on the growth of the cell strain GH4C1 (8 x 10e 4 (F 10+)) at 20 ug/mL dose; type: functional, Rattus norvegicus; in short: as §3
GH4-C1 [27] = experiment: Tested for its cytotoxic effect on the growth of the cell strain GH4C1 (8 x 10e 4 (F 10+)) at 5 ug/mL dose; type: functional, Rattus norvegicus; in short: as §3
GH4-C1 [28] = experiment: Tested for its cytotoxic effect on the growth of the cell strain GH4C1 (8 x 10e 4 (F 10+)) at 75 ug/mL dose; type: functional, Rattus norvegicus; in short: as §3
H4 [29] = experiment: Tested for its cytotoxic effect on the growth of the cell strain H4 (8 x 10e 3 (MEM)) at 2 ug/mL dose; type: functional; in short: as §3
H4 [30] = experiment: Tested for its cytotoxic effect on the growth of the cell strain H4 (8 x 10e 3 (MEM)) at 5 ug/mL dose; type: functional; in short: as §3
H4 [31] = experiment: Tested for its cytotoxic effect on the growth of the cell strain H4 (8 x 10e 3 (MEM)) at 75 ug/mL dose; type: functional; in short: as §3
H4 [32] = experiment: Tested for its reversal effect on growth of H4 cells at 5 ug/mL concentrations of L-aspargine and DL-threo-beta-fluoroaspartate; type: functional
MH1C1 [33] = experiment: Tested for its cytotoxic effect on the growth of the cell strain MH1C1 (1 x 10e 4 (F 10+)) at 2 ug/mL dose; type: functional; in short: as §3
MH1C1 [34] = experiment: Tested for its cytotoxic effect on the growth of the cell strain MH1C1 (1 x 10e 4 (F 10+)) at 20 ug/mL dose; type: functional; in short: as §3
MH1C1 [35] = experiment: Tested for its cytotoxic effect on the growth of the cell strain MH1C1 (1 x 10e 4 (F 10+)) at 5 ug/mL dose; type: functional; in short: as §3
MH1C1 [36] = experiment: Tested for its cytotoxic effect on the growth of the cell strain MH1C1 (1 x 10e 4 (F 10+)) at 75 ug/mL dose; type: functional; in short: as §3
R5 [37] = experiment: Tested for its cytotoxic effect on the growth of the cell strain R5 (1 x 10e 3 (F 10+)) at 2 ug/mL dose; type: functional; in short: as §3
R5 [38] = experiment: Tested for its cytotoxic effect on the growth of the cell strain R5 (1 x 10e 3 (F 10+)) at 20 ug/mL dose; type: functional; in short: as §3
R5 [39] = experiment: Tested for its cytotoxic effect on the growth of the cell strain R5 (1 x 10e 3 (F 10+)) at 5 ug/mL dose; type: functional; in short: as §3
R5 [40] = experiment: Tested for its cytotoxic effect on the growth of the cell strain R5 (1 x 10e 3 (F 10+)) at 75 ug/mL dose; type: functional; in short: as §3
H4 [41] = experiment: Tested for its cytotoxic effect on the growth of the cell strain H4 (8 x 10e 3 (MEM)) at 20 ug/mL dose; type: functional; in short: as §3
7800C1 cell line [42] = experiment: Tested for its cytotoxic effect on the growth of the cell strain 7800C1 (1 x 10e 4 (MEM)) at 75 ug/mL dose; type: functional, Rattus norvegicus; in short: as §3
GH3 [43] = experiment: Tested for its cytotoxic effect on the growth of the cell strain GH3 (2 x 10e 4 (F 10+)) at 20 ug/mL dose; type: functional, Rattus norvegicus; in short: as §3

NC(=O)C[C@H](N)C(=O)O.NC(C(=O)O)C(F)C(=O)O (racemic)
Cell protein in untreated control (H4 [1]): 17% | Cell protein in untreated control (H4 [2]): 0%

NC(=O)C(F)[C@H](N)C(=O)O.NC(=O)C[C@H](N)C(=O)O (mixture of isomers; form 2)
Cell protein in untreated control (H4 [3]): 19% | Cell protein in untreated control (H4 [4]): 80%

NC(=O)C(F)C(N)C(=O)O (racemic)
Cell protein (7800C1 cell line [5]): 0 ug dish-1 | Cell protein (7800C1 cell line [6]): 15 ug dish-1 | Cell protein (GH4-C1 [7]): 35 ug dish-1 | Cell protein (GH3 [8]): 36 ug dish-1 | Cell protein (GH4-C1 [9]): 16 ug dish-1 | Cell protein (H4 [10]): 0 ug dish-1 | Cell protein (H4 [11]): 0 ug dish-1 | Cell protein in untreated control (H4 [12]): 17% | Cell protein in untreated control (H4 [13]): 0% | Cell protein (MH1C1 [14]): 55 ug dish-1 | Cell protein (MH1C1 [15]): 31 ug dish-1 | Cell protein (R5 [16]): 85 ug dish-1 | Cell protein (R5 [17]): 27 ug dish-1 | Cell protein (GH3 [18]): 14 ug dish-1

NC(C(=O)O)C(F)C(=O)O (racemic)
Cell protein (7800C1 cell line [19]): 10 ug dish-1 | Cell protein (7800C1 cell line [20]): 6 ug dish-1 | Cell protein (7800C1 cell line [21]): 9 ug dish-1 | Cell protein (7800C1 cell line [6]): 249 ug dish-1 | Cell protein (GH4-C1 [7]): 126 ug dish-1 | Cell protein (GH3 [8]): 104 ug dish-1 | Cell protein (GH3 [22]): 69 ug dish-1 | Cell protein (GH3 [23]): 23 ug dish-1 | Cell protein (GH3 [24]): 61 ug dish-1 | Cell protein (GH4-C1 [25]): 96 ug dish-1 | Cell protein (GH4-C1 [26]): 36 ug dish-1 | Cell protein (GH4-C1 [27]): 98 ug dish-1 | Cell protein (GH4-C1 [28]): 126 ug dish-1 | Cell protein (H4 [10]): 150 ug dish-1 | Cell protein (H4 [29]): 114 ug dish-1 | Cell protein (H4 [30]): 9 ug dish-1 | Cell protein (H4 [31]): 156 ug dish-1 | Cell protein in untreated control (H4 [32]): 0% and 5% | Cell protein (MH1C1 [14]): 159 ug dish-1 | Cell protein (MH1C1 [33]): 154 ug dish-1 | Cell protein (MH1C1 [34]): 140 ug dish-1 | Cell protein (MH1C1 [35]): 167 ug dish-1 | Cell protein (MH1C1 [36]): 149 ug dish-1 | Cell protein (R5 [16]): 122 ug dish-1 | Cell protein (R5 [37]): 128 ug dish-1 | Cell protein (R5 [38]): 50 ug dish-1 | Cell protein (R5 [39]): 98 ug dish-1 | Cell protein (R5 [40]): 90 ug dish-1 | Cell protein (H4 [41]): 4 ug dish-1 | Cell protein (7800C1 cell line [42]): 229 ug dish-1 | Cell protein (GH3 [43]): 22 ug dish-1
